# Bioassay records from PubChem BioAssay.
# PolyA inhibitor – yeast polyadenylation inhibition. S. cerevisiae SKY197-pL101 polyadenylation reporter, beta-gal luminescence; efflux-impaired pdr1/pdr3 knockout yeast; score 100 = 6 SD above DMSO. activity score, % at 12 µM. 300,000 compounds, 0.02% hits. AID 1875;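 active = lowest replicate activity score at least 50, where 100 means six control SD above control mean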;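 note: yeast exposed to compound for 9 h at 30 °C; higher score means more reporter readthrough which indicates perturbed polyadenylation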
# AHR activator – activates the human aryl hydrocarbon receptor | AHR-responsive luciferase reporter cells, luminescence | P35869 | 320,000 compounds, 2.5% hits | activation, % at 5 µM; in the data active = activation above about 47%;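 note: 0% = vehicle wells and 100% = reference agonist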
# Target sequence (P35869 whole entry, looked up): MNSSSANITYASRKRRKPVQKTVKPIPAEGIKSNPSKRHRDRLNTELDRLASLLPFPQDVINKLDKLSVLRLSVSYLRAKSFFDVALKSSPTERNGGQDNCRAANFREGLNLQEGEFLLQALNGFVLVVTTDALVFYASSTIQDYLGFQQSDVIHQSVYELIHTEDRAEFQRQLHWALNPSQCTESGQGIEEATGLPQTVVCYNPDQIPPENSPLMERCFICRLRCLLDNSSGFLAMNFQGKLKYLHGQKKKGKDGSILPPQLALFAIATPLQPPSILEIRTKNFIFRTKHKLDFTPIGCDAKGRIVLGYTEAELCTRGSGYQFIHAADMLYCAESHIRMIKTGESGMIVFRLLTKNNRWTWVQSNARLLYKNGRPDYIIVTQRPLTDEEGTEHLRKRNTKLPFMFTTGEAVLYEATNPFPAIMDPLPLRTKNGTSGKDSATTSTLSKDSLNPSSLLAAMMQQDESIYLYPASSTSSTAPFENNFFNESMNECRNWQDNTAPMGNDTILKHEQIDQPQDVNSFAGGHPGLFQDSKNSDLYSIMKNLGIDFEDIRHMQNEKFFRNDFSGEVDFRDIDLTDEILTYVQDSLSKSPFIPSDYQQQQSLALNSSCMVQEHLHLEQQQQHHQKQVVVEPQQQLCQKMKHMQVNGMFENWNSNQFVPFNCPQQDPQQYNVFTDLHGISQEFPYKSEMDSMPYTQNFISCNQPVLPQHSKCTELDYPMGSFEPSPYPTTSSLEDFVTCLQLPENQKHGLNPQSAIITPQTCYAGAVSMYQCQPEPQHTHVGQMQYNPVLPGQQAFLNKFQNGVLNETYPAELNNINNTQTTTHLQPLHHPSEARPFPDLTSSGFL
# PERK inhibitor – human PERK inhibition, primary cell-based screen; CHO PERK-DD fusion, SEAP luminescence translation reporter; AID 1416; inhibition, % at 5.6 µM; 220,000 compounds, 0.17% hits; Q9NZJ5;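 active = inhibition above the mean inhibition of all tested compounds plus 3 SD, set separately per screening campaign, cut at about 2.9% in these data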;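 note: PERK kinase domain activated by AP20187 dimerizer at 100 nM; 0% = DMSO with dimerizer and 100% = rapamycin at 8.4 µM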
# HSF1 inhib – HSF1 inhibition | NIH3T3-HGL HSE-luciferase, MG132-induced, luminescence 8 h; hits give low values | activity change, negative = inhibition, % at 7.5 µM (by protocol) | 300,000 compounds, 0.77% hits | AID 2098;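 active = more than half of replicate wells show activity change below -50%, luminescence cut by over half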;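 note: luciferase reports HSF-1 transcriptional activity via heat shock element; 0% = median of DMSO wells and -100% = zero luminescence signal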
# Hsp70 activator – switches on Hsp70 transcription; activation, % at 10 µM; HeLa Hsp70 promoter luciferase reporter, luminescence; scaled: vehicle 0, proteasome-inhibitor control 100%; 200,000 compounds, 0.04% hits;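 active = activation above the mean across all tested compounds plus 3 SD, cutoff set per campaign, cut at about 5.5% in these data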;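 note: 100% = MG132 at 30 µM as the positive control and 0% = DMSO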
# STAT3 act – STAT3 signaling activation; U3A cells, IL-6 STAT3-luciferase reporter, luminescence; 100% = signal with IL-6 EC80 alone; activation (% of control), % at 5.6 µM; 190,000 compounds, 0.91% hits; AID 871;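 active = activation above the screen-wide mean of compound activation plus 3 SD, cut at about 130% in these data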;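 note: 0% = background luminescence of wells with medium and substrate only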
#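 Test system: human U3A cells carrying STAT3-luciferase construct; control set: IL-6-only wells as 100% reference; timing: compound pre-incubation 1 h before IL-6, then 6 h stimulation at 37 °C; also added: IL-6 stimulus at 33 ng/mL final; evaluation: % activation versus median of IL-6-stimulated wells; detection: reporter luminescence signal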
# * = called active by the depositor; ? = inconclusive; / = no result shown. Hits are enriched below; roughly 3.6% of the tested compounds scored in any of these assays.
SMILES,PolyA inhibitor,AHR activator,PERK inhibitor,HSF1 inhib,Hsp70 activator,STAT3 act
COC(=O)C1=C(c2ccc(OC)c(OC)c2)C[C@@H]2CC[C@H]1N2C(=O)NCCCOC(C)C,/,-1,/,/,/,/
c1ccc2c(c1)[nH]c1cnccc12,-21,15,0,-4,0,91
Cc1cc(C)cc(N2C(=O)NC(=O)/C(=C\c3cc(C)n(C)c3C)C2=O)c1,5,-5,0,3,0,75
C[C@]12CCC3C(CC[C@H]4C[C@@H](O)CC[C@]34C)C1C[C@H](Br)[C@@H]2O (some centres undefined),/,0,/,/,/,/
O=C1/C(=C/c2ccccc2)C[C@@]2(O)[C@H]3Cc4ccc(O)c5c4[C@@]2(CCN3CC2CC2)C1O5 (some centres undefined),/,-4,/,/,/,/
COc1ccc(C[C@H]2NC[C@H](O)[C@H]2OC(C)=O)cc1,2,-12,/,-75*,/,/
COc1ccc(OC)c(N2C(=O)NC(=O)/C(=C\c3ccc([N+](=O)[O-])s3)C2=O)c1,-21,2,0,-63*,0,107
COC(=O)[C@]12OC[C@]34C([C@@H](O)[C@@H]1O)[C@]1(C)CC(=O)C(O)=C(C)[C@@H]1C[C@H]3OC(=O)[C@H](O)[C@@H]24 (some centres undefined),?,-6,/,-69*,/,/
CCOC(=O)c1c(C)n(Cc2ccco2)c2ccc(O)cc12,12,47*,0,19,0,95
O=C1NC(c2cccnc2)Nc2sc3c(c21)CCCC3 (centres undefined),7,56*,0,21,1,93
NCc1cc(=O)[nH]o1,/,1,/,/,/,/
COC(=O)C1=C(c2ccc(-c3ccccc3)c(F)c2)C[C@@H]2CC[C@H]1N2C(=O)NCCOc1ccccc1Cl,/,1,/,/,/,/
COC(=O)C1=C(c2ccc(F)cc2OCc2ccccc2)C[C@@H]2CC[C@H]1N2C(=O)NCCCOC(C)C,/,-1,/,/,/,/
CCOC(=O)[C@@H]1[C@H]2COc3ccc(Br)cc3[C@H]2N2C(=O)N(c3cccc(C)c3)C(=O)[C@]12C,/,1,/,/,/,/
COC(=O)C1=C(c2ccc(C(C)=O)cc2)C[C@@H]2CC[C@H]1N2C(=O)N1CCC(O)CC1,/,1,/,/,/,/
OC1/C(=C/c2ccccc2C(F)(F)F)N2CCC1CC2 (centres undefined),7,9,2,-78*,0,110
CCN1C[C@]2(C)CC[C@H](OC)[C@]34C2[C@H](OC(C)=O)[C@@]2(OCO[C@@]25C[C@H](OC)[C@H]2C[C@]3(O)C5[C@H]2OC)[C@@H]14,4,9,/,5,/,/
CNC(=O)O/N=C/c1nn(C(=O)C(C)(C)C)cc1Br,-6,0,3.2*,-1,/,/
COc1ccc(OCC(=O)N2CCN(Cc3c[nH]c4ccccc34)CC2)cc1,6,/,-1,-4,0,135*
CC(C)(C)n1cc(C(=O)c2ccccc2OCCCF)cn1,-2,3,/,1,/,/
Cc1nc2cc(C(=O)N3CCC4(CC3)OCCO4)ccc2n1-c1ccc(Br)cc1,2,56*,0,-7,0,109
NCCc1nc2ccccc2s1,9,8,1,-7,0,133*
O=C1CC23c4ccccc4N4C(=O)CC5OCC=C6CN1C2CC6C5C43 (centres undefined),/,/,/,3,/,/
CC(C(=O)c1c[nH]c2ccccc12)N1CCOCC1 (centres undefined),0,12,0,-3,/,/
C=CCn1c(O)c(C=NCCN2CCNCC2)c(=O)[nH]c1=O,9,-2,0,-4,0,106
SMILES,PolyA inhibitor,AHR activator,PERK inhibitor,HSF1 inhib,Hsp70 activator,STAT3 act
CCNC(=S)N(C)CCc1cc2c(c(OC)c1C=C1C(=O)N(C)C(=O)N(C)C1=O)OCO2,1,7,1,-85*,/,/
CCC(=O)c1ccc(OCC(=O)N2CCN(CC(=O)Nc3ccccc3C(F)(F)F)CC2)cc1,/,0,/,/,/,/
Cc1c2ccncc2c(C)c2c1[nH]c1ccccc12,9,67*,-2,25,0,118
Cc1ccc(N2C(=O)NC(=O)/C(=C/c3cnn(-c4ccc(C)cc4)c3)C2=O)cc1,4,4,1,-70*,0,106
CCCCn1c(=O)c(C(=O)Nc2ccccc2N)c(O)c2ccccc21,-9,48*,/,10,/,/
COC(=O)[C@@H]1[C@@H](C(=O)OC)C2(c3ccccc3-c3ccccc32)N(c2ccc(Cl)cc2)N1C#N,-23,-1,0,-96*,0,103
CC(N)Cc1c[nH]c2c1ccc1ccccc12 (centres undefined),2,49*,/,5,/,/
OC1/C(=C/c2ccccc2F)N2CCC1CC2 (centres undefined),23,1,1,-8,0,108
C[C@]12CCC3C(CC[C@H]4C[C@H](O)CC[C@]34C)C1C[C@@H](CCCCl)[C@@H]2O (some centres undefined),/,-1,/,/,/,/
O=C(CN1CC(c2ccccc2)CC1=O)NCc1ccc(F)cc1 (centres undefined),1,4,1,-66*,0,93
CCn1cc(C(=O)c2cccs2)c2ccccc21,-19,49*,0,-8,0,93
CC(C)(C)n1cc(C(=O)c2ccc3ccccc3c2O)cn1,-16,-4,0,-72*,0,47
COc1cc(/C=C/c2nc3ccccc3c(=O)n2-c2cccc(O)c2)ccc1O,61*,3,-3,-3,/,/
COc1ccc(C2C(C#N)=C(N)Oc3c2c(=O)oc2ccccc32)cc1Cn1cc([N+](=O)[O-])cn1 (centres undefined),9,2,0,1,0,98
COC(=O)C1=C(c2ccc(OC(F)(F)F)cc2)C[C@@H]2CC[C@H]1N2C(=O)N1CCOCC1,/,1,/,/,/,/
C[C@]12CCC(=O)C[C@H]1CC[C@@H]1[C@@H]2CC[C@]2(C)C(=O)CC[C@@H]12,/,2,/,/,/,/
COC1=CC2[C@@H]3Cc4ccc(OC)c(O)c4[C@]2(CCN3C)CC1=O (some centres undefined),/,0,/,/,/,/
COc1cc(OC)c2c(c1)OCC1CON(C)C21 (centres undefined),10,-2,0,-78*,0,95
O=C(c1ccc2c(c1)OCO2)N1CCC2(CC1)OCCO2,-16,2,0,-68*,0,99
Cc1cccc(N2C(=O)NC(=O)/C(=C/c3cc4c(cc3[N+](=O)[O-])OCO4)C2=O)c1,17,4,2,1,0,103
COc1ccc(C(c2ccc(OC)cc2)C(Cl)(Cl)Cl)cc1,/,-2,/,/,/,/
